Data: ChEMBL document CHEMBL4680165, “β-Lactams with antiproliferative and antiapoptotic activity in breast and chemoresistant colon cancer cells” (Eur J Med Chem, 2020)
Active and inactive are the calls of the source. The calls are words filed in the database; no cut-off is given here.

Legend:
MCF7 [1] = experiment: Induction of apoptosis in human MCF7 cells assessed as total apoptotic cells at 0.01 uM after 48 hrs by Annexin V-FITC and propidium iodide staining based flow cytometry (reference value: 10 %); type: functional
Summary of the method: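 MCF-7 cells were seeded at 1 × 10^5 cells/mL and treated for 48 h at 0.01, 0.1 and 1 µM; vehicle was 0.1% v/v ethanol. Annexin V staining was done on ice in the dark for 30 min in HEPES/NaCl/CaCl2 binding buffer, followed by PI. Flow cytometry scored early apoptotic (Annexin V+/PI−) and late apoptotic (Annexin V+/PI+) cells; total apoptotic is Annexin V-positive cells.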

MCF7 [2] = experiment: Cell cycle arrest in human MCF7 cells assessed as accumulation at G2/M phase at 1 uM measured after 72 hrs by PI staining based flow cytometry analysis (reference value: 24 %); type: functional
Summary of the method: (§1)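 Cells (1 × 10^5/well) were treated at 1 µM for 24, 48 and 72 h; vehicle was 0.1% v/v ethanol. Cells were trypsinised, fixed in ice-cold 70% ethanol overnight at −20 °C, then stained with PI (50 µg/mL) plus DNase-free RNase A (50 µg/mL) at 37 °C for 30 min. DNA content of 10,000 cells per group was read by flow cytometry at 488 nm.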

MCF7 [3] = experiment: Induction of apoptosis in human MCF7 cells assessed as downregulation of survivin expression level at 0.05 to 0.5 uM after 48 to 72 hrs by Western blot analysis; type: functional, cell-based; details: dose 0.05-0.5 µM, time 48-72 hrs
Summary of the method: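 MCF-7 cells (1 × 10^5 per flask) were treated at 0.05, 0.1 and 0.5 µM for 48 and 72 h; vehicle was 0.1% v/v ethanol. Lysis was in RIPA buffer with protease and phosphatase inhibitors. Equal protein (BCA) was run on 12% SDS-PAGE and blotted for Mcl-1, Bcl-2 and survivin, with GAPDH as loading control and ECL detection. Three independent experiments.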

HT-29 [4] = experiment: Antiangiogenic activity in human HT29 cells assessed as reduction in IL-1alpha secretion at 5 uM after 24 hrs by ELISA; type: functional, cell-based
Summary of the method: (§2)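 HT-29 cells at 5 x 10^4 per well, cultured 24 h and then exposed to 5 µM compound. Conditioned medium collected on ice and stored at -80 °C. Cytokines and angiogenic, vascular-injury and chemokine factors measured by multiplex panels with overnight supernatant incubation (Angiogenesis Panel 1 and Vascular Injury Panel 2 same day). Medium undiluted except 1:4 for Vascular Injury Panel 2. Secretion normalised to lysate protein by BCA.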

MCF7 [5] = experiment: Cell cycle arrest in human MCF7 cells assessed as accumulation at G2/M phase at 1 uM measured after 48 hrs by PI staining based flow cytometry analysis (reference value: 24 %); type: functional; summary of the method: as §1
HT-29 [6] = experiment: Antiangiogenic activity in human HT29 cells assessed as reduction in IL-1beta secretion at 5 uM after 24 hrs by ELISA; type: functional, cell-based; summary of the method: as §2
Tubulin (Homo sapiens) [7] = biological target: T1, Tubulin (Homo sapiens) (UniProt P68371+Q9H4B7+P0DPH7+P68366+Q13509+Q71U36+P04350+Q3ZCM7+P07437+P68363+Q9BQE3+Q6PEY2+Q13885+Q9BVA1+Q9BUF5); experiment: Induction of microtubule depolymerization in human MCF7 cells assessed as induction of spindle formation at 10 to 50 nM for 5 hrs by immunofluorescence staining based confocal microscopic analysis; type: cell-based; details: dose 10-50 nM
Summary of the method: (§3)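 MCF-7 cells were seeded at 1 × 10^5 cells/mL on chamber slides and treated at 0.01, 0.05 and 0.1 µM. Controls were vehicle (1% v/v ethanol), CA-4 (0.01 µM) and paclitaxel (1 µM). Cells were fixed and stained with anti-α-tubulin-FITC (DM1A) and Alexa Fluor 488, then counterstained with DAPI. Imaging was by confocal microscopy over three separate experiments.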

Tubulin (Homo sapiens) [8] = biological target: T1, Tubulin (Homo sapiens); experiment: Induction of microtubule depolymerization in human MCF7 cells assessed as induction of cell detachment and loss of radical distribution at 100 nM for 5 hrs by immunofluorescence staining based confocal microscopic analysis; summary of the method: as §3
HT-29 [9] = experiment: Antiangiogenic activity in human HT29 cells assessed as reduction in VEGF secretion at 5 uM after 24 hrs by ELISA; type: functional, cell-based; summary of the method: as §2
HEK-293T = experiment: Antiproliferative activity against human HEK293T cells assessed as reduction in cell viability after 72 hrs by alamar blue assay; type: cell-based
Summary of the method: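 Cells seeded at 5 x 10^3/well (MCF-7) or 1 x 10^4/well (HT-29, HEK-293T) and treated after 24 h with serial dilutions (0.001-100 µM) in 1% v/v ethanol vehicle. Alamar Blue 10% v/v added at 72 h, then 3-5 h at 37 °C in the dark; fluorescence ex 530/em 590 nm. Viability relative to vehicle; IC50 from dose-response curves; mean of three experiments in triplicate.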

HT-29 [10] = experiment: Cell cycle arrest in human HT-29 cells assessed as accumulation at G2/M phase at 1 uM measured after 24 hrs by PI staining based flow cytometry analysis (reference value: 11 %); type: functional; summary of the method: as §1
HT-29 [11] = experiment: Induction of apoptosis in human HT29 cells assessed as cell apoptosis at 1 uM after 24 hrs by Annexin V-FITC and propidium iodide staining based flow cytometry; type: functional
Summary of the method: (§4)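 HT-29 cells were treated at 1 µM for 24, 48 and 72 h against an untreated control. Cells were stained with Annexin V in binding buffer (HEPES pH 7.4, NaCl, CaCl2) for 30 min on ice in the dark, washed, resuspended in PI-containing buffer and read at once by flow cytometry. Quadrants: early apoptotic, late apoptotic, necrotic (Annexin V−/PI+).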

HT-29 [12] = experiment: Induction of apoptosis in human HT29 cells assessed as cell apoptosis at 1 uM after 48 hrs by Annexin V-FITC and propidium iodide staining based flow cytometry; type: functional; summary of the method: as §4
[13] = biological target: UDP-glucuronosyltransferases (UGTs) (Homo sapiens, UniProt O60656+O75310+O75795+P06133+P0DTE4+P0DTE5+P16662+P19224+P22309+P22310+P35503+P35504+P36537+P54855+Q6UWM9+Q9BY64+Q9HAW7+Q9HAW8+Q9HAW9); experiment: Metabolic stability in human liver microsomes assessed as UGT-mediated N-glucuronidation by measuring intrinsic clearance at 3 uM measured up to 45 mins by LC-MS/MS analysis; type: ADME; details: liver microsomes, read-out: CLH
Summary of the method: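 Pooled human liver microsomes (0.5 mg/mL protein final) with alamethicin (25 µg/mg) in 0.1 M phosphate pH 7.4, compound 3 µM final (0.25% DMSO), preincubated 37 °C. Reaction started with UDPGA (1 mM final). Sampled at 0, 5, 15, 30, 45 min into methanol, analysed by LC-MS/MS. Minus-UDPGA control run 45 min. Single incubations; t½ and CLint taken from the elimination rate constant.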

HT-29 [14] = experiment: Cell cycle arrest in human HT-29 cells assessed as accumulation at G2/M phase at 1 uM measured after 48 hrs by PI staining based flow cytometry analysis (reference value: 11 %); type: functional; summary of the method: as §1
Tubulin (Homo sapiens) [15] = biological target: T1, Tubulin (Homo sapiens); experiment: Induction of microtubule depolymerization in human MCF7 cells assessed as induction of cell rounding at 100 nM for 5 hrs by immunofluorescence staining based confocal microscopic analysis; summary of the method: as §3
HT-29 [16] = experiment: Induction of apoptosis in human HT29 cells assessed as necrotic cells at 1 uM after 72 hrs by Annexin V-FITC and propidium iodide staining based flow cytometry (reference value: 3 %); type: functional; summary of the method: as §4

Activity (Tubulin (Homo sapiens) [7]): Active
Activity (Tubulin (Homo sapiens) [8]): Active
microsomal CLint at 3 µM [13]: 14.2 µL/min/mg
Activity (Tubulin (Homo sapiens) [15]): Active
SMILES: COc1ccc([C@H]2[C@H](O)C(=O)N2c2cc(OC)c(OC)c(OC)c2)cc1F
Activity (MCF7 [1]): 13%
Activity (MCF7 [2]): 60%
Activity (MCF7 [3]): Active
Activity (HT-29 [4]): inactive
Activity (MCF7 [5]): 75%
Activity (HT-29 [6]): inactive
Activity (HT-29 [9]): inactive
IC50 (HEK-293T): > 50 µM
Activity (HT-29 [10]): 52%
Activity (HT-29 [11]): 21%
Activity (HT-29 [12]): 25%
Activity (HT-29 [14]): 57%
Activity (HT-29 [16]): 22%
